Test results from ChEMBL document CHEMBL4706591, “Diphenyl triazine hybrids inhibit α-synuclein fibrillogenesis: Design, synthesis and in vitro efficacy studies” (Eur J Med Chem, 2020).
Activity calls are given as the source filed them. The rule behind the calls is not given here.

What was measured:
[1] = Solubility of the compound in sodium phosphate buffer at pH 7.4; assay type: physicochemical
[2] = molecular target: Alpha-synuclein (Homo sapiens) (UniProt P37840); experiment: Inhibition of recombinant alpha-synuclein (unknown origin) aggregation expressed in Escherichia coli BL21 (DE3) cells assessed as elongation phase time at 1:1 compound-protein molar ratio measured for every 30 mins in presence of ThT by spectrofluorometry (reference value: 31.2 +/- 0.6 hrs); conditions: dose 70.0 µM
Method in brief: (§1)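 Recombinant α-syn from E. coli BL21(DE3), extracted by osmotic shock, purified on DEAE-Sepharose with 50–500 mM NaCl gradient. Run at 37 °C; Ex 440/Em 485 nm read every 30 min after 30 s orbital shaking, until plateau. Four wells each. Each well fitted to a sigmoid giving t1/2, kapp = 1/τ, and tlag from lag/elongation intercept, then averaged; Student's t-test.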

[3] = molecular target: Alpha-synuclein (Homo sapiens) (UniProt P37840); experiment: Inhibition of recombinant alpha-synuclein (unknown origin) aggregation expressed in Escherichia coli BL21 (DE3) cells assessed as lag time at 1:1 compound-protein molar ratio measured for every 30 mins in presence of ThT by spectrofluorometry (reference value: 15.1 +/- 0.9 hrs); method in brief: as §1
[4] = Aggregation property of the compound assessed as change in ThT fluorescence in presence of Thioflavin T; assay type: physicochemical; conditions: 336 h; time 2 weeks
Method in brief: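 Compound alone incubated with ThT without α-syn for over 2 weeks; ThT fluorescence monitored to exclude self-aggregation interference.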

[5] = molecular target: Alpha-synuclein (Homo sapiens) (UniProt P37840); experiment: Inhibition of recombinant alpha-synuclein (unknown origin) aggregation expressed in Escherichia coli BL21 (DE3) cells at 1:1 compound-protein molar ratio measured for every 30 mins in presence of ThT by spectrofluorometry; method in brief: as §1
[6] = molecular target: Alpha-synuclein (Homo sapiens) (UniProt P37840); experiment: Inhibition of recombinant alpha-synuclein (unknown origin) aggregation expressed in Escherichia coli BL21 (DE3) cells assessed as apparent elongation rate constant at 1:1 compound-protein molar ratio measured for every 30 mins in presence of ThT by spectrofluorometry (reference value: 108.7 +/- 1.8 10^-3/hr); method in brief: as §1
[7] = molecular target: Alpha-synuclein (Homo sapiens) (UniProt P37840); experiment: Inhibition of recombinant alpha-synuclein (unknown origin) aggregation expressed in Escherichia coli BL21 (DE3) cells assessed as reduction in fluorescent labeled aggregates at 20 uM incubated for >=66 hrs by ThT dye based inverted fluorescence microscopic analysis; conditions: time hrs >=66
Method in brief: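 After the ThT kinetic run (about 66 h), 10 µL of control or compound-incubated α-syn mixed with 20 µM ThT was placed on a glass slide under a coverslip. Imaged on an inverted fluorescence microscope, FITC filter, 100× oil objective, with constant laser power and intensity.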

MEF [8] = experiment: Cytotoxicity against mouse MEF cells at 10 uM incubated for 24 hrs in presence of aggregated alpha-synuclein by MTT assay; assay type: cell-based
Method in brief: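 MEF cells cultured and plated as for the compound-only cytotoxicity assay. Cells treated in triplicate for 24 h with monomeric α-syn, aggregated α-syn, or α-syn aggregated in presence of compound at 1:1. Viability read by MTT (0.5 mg/mL, 4 h, 570 nm). Mean ± SEM, three replicates; Student's t-test, p<0.05.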

[9] = molecular target: Alpha-synuclein (Homo sapiens) (UniProt P37840); experiment: Inhibition of recombinant alpha-synuclein (unknown origin) aggregation expressed in Escherichia coli BL21 (DE3) cells assessed as final plateau fluorescence at 1:1 compound-protein molar ratio measured for every 30 mins in presence of ThT by spectrofluorometry relative to control; method in brief: as §1
[10] = molecular target: Alpha-synuclein (Homo sapiens) (UniProt P37840); experiment: Disruption of recombinant preformed alpha-synuclein (unknown origin) aggregation expressed in Escherichia coli BL21 (DE3) at 20 uM incubated for 5 days by ThT dye based inverted fluorescence microscopic analysis; conditions: time 5.0 day
Method in brief: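 Preformed α-syn aggregates incubated with compound at 1:1 molar ratio at 37 °C for 5 days, without ThT, in a sealed plate, one well each. Samples then stained with ThT and imaged on an inverted fluorescence microscope through a FITC filter with constant imaging parameters.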

MEF [11] = experiment: Cytotoxicity against mouse MEF cells at 10 uM incubated for 24 hrs by MTT assay; assay type: cell-based
Method in brief: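 MEF cells grown in DMEM with 10% FBS and 1% penicillin-streptomycin to about 80% confluency. Cells trypsinized, plated, and left 24 h at 37 °C in humidified CO2. Compound added at 10 µM in triplicate with DMSO vehicle control, 24 h. MTT 0.5 mg/mL for 4 h in dark, formazan dissolved in DMSO, absorbance read at 570 nm. Mean ± SEM of three independent replicates.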

Row | Compound | solubility [1] | T1/2 [2] [h] | Tlag [3] [h] | Activity [4] | inhibition [5] | Kapp [6] | inhibition [7] | Activity (MEF [8]) | inhibition [9] [%] | inhibition [10] | Activity (MEF [11])
1 | O=C(CSc1nnc(-c2ccccc2)c(-c2ccccc2)n1)N1CCN(S(=O)(=O)c2ccc3ccccc3c2)CC1 | Insoluble | 30 | 16.1 | Not Active | Active | 116 10^-3/hr | – | – | – | – | –
2 | O=C(CSc1nnc(-c2ccccc2)c(-c2ccccc2)n1)N1CCN(c2ccnc3cc(Cl)ccc23)CC1 | Insoluble | 28.2 | 15.9 | Not Active | Active | 128 10^-3/hr | Active | Toxic | > 50 | Active | Non-Toxic
3 | Cc1ccc(S(=O)(=O)N2CCN(C(=O)CSc3nnc(-c4ccccc4)c(-c4ccccc4)n3)CC2)cc1 | Insoluble | 29.4 | 14.1 | Not Active | Active | 118 10^-3/hr | – | – | < 40 | – | –
4 | CC(=O)Nc1ccc(S(=O)(=O)N2CCN(C(=O)CSc3nnc(-c4ccccc4)c(-c4ccccc4)n3)CC2)cc1F | Insoluble | 28.1 | 14.9 | Not Active | Active | 121 10^-3/hr | Active | Toxic | > 50 | Active | Non-Toxic
5 | CC(=O)Nc1ccc(S(=O)(=O)N2CCN(C(=O)CSc3nnc(-c4ccccc4)c(-c4ccccc4)n3)CC2)cc1 | Insoluble | 27.5 | 14.6 | Not Active | Active | 86.6 10^-3/hr | Active | Non-Toxic | > 50 | Active | Non-Toxic
6 | O=C(CSc1nnc(-c2ccccc2)c(-c2ccccc2)n1)N1CCN(S(=O)(=O)c2ccc(Cl)cc2Cl)CC1 | Insoluble | 30.4 | 13.9 | Not Active | Active | 122 10^-3/hr | – | – | – | – | –
7 | O=C(CSc1nnc(-c2ccccc2)c(-c2ccccc2)n1)N1CCN(S(=O)(=O)c2ccc(Br)cc2)CC1 | Insoluble | 27 | 14.4 | Not Active | Active | 120 10^-3/hr | Active | Non-Toxic | < 40 | inactive | Non-Toxic
8 | O=C(CSc1nnc(-c2ccccc2)c(-c2ccccc2)n1)N1CCN(S(=O)(=O)c2ccccc2[N+](=O)[O-])CC1 | Insoluble | 29.1 | 15.3 | Not Active | Active | 123 10^-3/hr | – | – | < 40 | – | –
